# Laboratory results from ChEMBL document CHEMBL4513216, “Probing the Open Global Health Chemical Diversity Library for Multistage-Active Starting Points for Next-Generation Antimalarials” (ACS Infect Dis, 2020).
# Assay: Toxicity liver stage against HepG2, at 10uM
# Assay type: cell-based
# Design: test concentration 10 uM, cell line HepG2-A16-CD81EGFP
# Settings: human, HepG2-A16-CD81EGFP cells; read-out: INHIBITION
# In short: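 Uninfected HepG2-A16-CD81EGFP cells, 3 × 10^3 per well, 1536-well, plated on prespotted compound at 10 μM final, parasite-free screening media added to match infected plates; puromycin 10 μM positive, DMSO 0.5% negative; run in parallel with 48 h PbLuc assay at 37 °C, 5% CO2; viability by CellTiter-Glo luminescence, normalized to controls.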
row,SMILES,cytotoxicity at 10 µM [%]
1,CNc1nccnc1C1CN(Cc2ccc3[nH]ccc3c2)CCO1 (configuration not stated),-2.52
2,CCN1CCC(CC(=O)N[C@H](C(=O)O)c2cccc(F)c2F)CC1,-2.62
3,CSc1ccc(-c2cc(CN)nc3ccnn23)cc1,-7.5
4,COCCC1(CO)CCCN(Cc2ccc(C(F)(F)F)nc2)C1 (configuration not stated),-146
5,Cc1cc(C)c2c(C(=O)N(C)C)cc(-c3cnc(N)nc3)nc2c1,-8.87
6,O=C(NCc1ccccc1)NCC1CCN(Cc2ccsc2)CC1,-14.1
7,CCc1ccc(C(N)c2cccc(S(C)(=O)=O)c2)cc1 (configuration not stated),-10.9
8,Oc1cc(CN2CCCCC2c2cccnc2)nc2c(F)cccc12 (configuration not stated),-6.88
9,Cc1cc(O)n2nc(C3CCN(C(=O)c4ccccn4)CC3)cc2n1,-3.36
10,COc1cc(Cc2nc3c([nH]2)CC(C)(C)CNC3=O)cc(OC)c1,-6.27
11,CCOc1cc(C)nc(N2CCN(Cc3nccn3CC)CC2)n1,-3.81
12,CC(=O)Nc1ccc(Oc2cc(C)nc(C3CCCNC3)c2)cc1 (configuration not stated),2.58
13,CC1(C)CN(CCC(=O)NCc2cccc(Cl)c2)CC[C@]1(C)O,-3.45
14,Cn1cnc2c1CCN(Cc1csc(-c3ccsc3)n1)C2,-8.78
15,CC1c2ncc(Cn3cncn3)n2CCN1C(=O)C1CCOCC1 (configuration not stated),-13
16,Cc1nc(CN(C)C2CCN(Cc3sc(C)nc3C)C2)no1 (configuration not stated),-8.99
17,Cc1cc(CNC2(CO)CCOCC2)ccc1Br,17.4
18,CC(CNS(N)(=O)=O)Oc1cccc(Cl)c1 (configuration not stated),2.24
19,CN(CC(=O)NCCCOc1ccc(F)cc1)c1ccc(C#N)cn1,-0.844
20,CN(Cc1ccco1)C(=O)NCC(c1cccs1)N(C)C (configuration not stated),4.38
21,O=C([C@H]1C[C@H]2OCC[C@H]2N(Cc2ccoc2)C1)N1CCCCO1,-73.2

row,SMILES,cytotoxicity at 10 µM [%]
1,CC(C)C(CNC(=O)Nc1cn[nH]c1)N1CCOCC1 (configuration not stated),-6.83
2,COCC1c2nnn(C)c2CCN1C(=O)Cc1ccccn1 (configuration not stated),-97.1
3,CS(=O)(=O)N1CCN(C(=O)c2cncs2)CC(C(N)=O)C1 (configuration not stated),2.9
4,CN1CC2(CCN(C(=O)c3ccc4c(=O)n(C)cnc4c3)CC2)CC1=O,5.58
5,CC1CCCN(C(=O)CNC(=O)c2ccoc2)C1 (configuration not stated),-0.775
6,O=C1CCC2(CCCN(c3ncc(F)cn3)CC2)N1CC1CC1 (configuration not stated),-0.291
7,Cc1ccc(-c2cc(C(=O)NCCN3CCCS3(=O)=O)[nH]n2)o1,-7.98
8,CN(C)CCCn1ccc(-c2cccc(-c3cncnc3)c2)n1,2.51
9,CC(C)[C@H]1CN(c2ccncc2)C[C@@H]1NC(=O)C1(C#N)CCOCC1,-9.21
10,CN(CCc1ccccn1)S(=O)(=O)N1CCCC1c1ccco1 (configuration not stated),-14.8
11,Cc1ccc(N2CCCC(N3CCC4(CC3)OCCO4)C2=O)cc1 (configuration not stated),6.7
12,O=C(NCCc1ccccn1)C1CC(=O)N(CC(F)(F)F)C1 (configuration not stated),-25.2
13,O=C(NC1CCCC1)c1cc(Sc2ncccn2)ccn1,-12.3
14,C[C@@H]1CN(c2cc(N3CCC(O)CC3)ncn2)C[C@@]1(O)C1CCC1,-5.73
15,Cn1cc(C(=O)CC2CCCN2C(=O)c2ccc(Cl)cn2)cn1 (configuration not stated),-9.23
16,CCCc1nnc(N2CCC3(CC2)CN(C)C(=O)O3)o1,2.64
17,CCN(CC)C(CNC(=O)c1cccnc1-n1cncn1)c1ccsc1 (configuration not stated),-146
18,CC(NC(=O)Nc1cnn(CC(N)=O)c1)c1ccc(Cl)s1 (configuration not stated),11.5
19,CN(Cc1n[nH]c2c1CCC2)C(=O)CCc1cc2n(n1)CCNC2,-10.5
20,CCc1cnc(N2CC[C@H]3[C@H]2CC(=O)N3c2cccnc2)nc1,-9.62
21,Cc1cc(CN2C[C@@H]3COC[C@]3(c3nnc(C)o3)C2)no1,-2.11

row,SMILES,cytotoxicity at 10 µM [%]
1,Cc1cc(C2CCCN2C(=O)CN2CCc3ccccc32)on1 (configuration not stated),2.74
2,COc1ccc(NC(=O)C2OC(c3cccs3)=NN2C(C)=O)cc1OC (configuration not stated),-2.19
3,CC(C)N1CCC(N2CCOC3(CCCC3)C2)C1=O (configuration not stated),1.56
4,CC(=O)c1c(C)nn(CC(=O)Nc2ccc(Br)cc2)c1C,-9.87
5,COc1ccc2c(ccn2CCC(=O)NCCCC(=O)O)c1,5.7
6,Cc1ccc(OCC(=O)N(C)Cc2cccc(F)c2)cn1,27.6
7,CCc1cc(C(=O)NCC2CCN(Cc3cccc(C#N)c3)C2)on1 (configuration not stated),4.98
8,Cc1c(CNC2CCN(c3ccccc3OC(F)F)C2)cnn1C (configuration not stated),-1.77
9,COCCC1(C(=O)O)CCCN(Cc2cc3c(cc2C)OCO3)C1 (configuration not stated),-2.37
10,O=C(CC1CCCO1)NCCc1ccc(Br)cc1F (configuration not stated),-7.78
11,Cc1cccc(N2CCN(C(=O)Cc3ccccc3O)C(C)C2)n1 (configuration not stated),13.5
12,CNc1ncccc1CN1CCN(c2cc(NC3CC3)nc(N)n2)CC1,-6.58
13,CCOCC1CCN(C(=O)C(c2ccccc2F)N(C)C)CC1 (configuration not stated),5.06
14,Cc1sc(C(=O)NC(C)C)cc1S(=O)(=O)N(C)C,-7.84
15,CC(C)NC(=O)CN(C)C(=O)c1c(Br)c2ccccc2n1C,4.61
16,Cc1noc(C)c1CCCNC(=O)Nc1ccc2c(c1)CC(=O)N2,-16
17,O=C(c1cccs1)N1CC(C(=O)N2CCCC2)C2(CCOCC2)C1 (configuration not stated),-2.64
18,CC(C)N1CCC2(CC1)C(=O)N(CCN(C)C)c1ccccc12,-121
19,Cc1noc(C(C)N2CCC(c3nc4ccccc4[nH]3)CC2)n1 (configuration not stated),-6.4
20,CC(C)C(C)(C#N)NC(=O)Cn1cc(I)cn1 (configuration not stated),18.1
21,O=C1COC[C@H]([C@H](O)c2ccc(NC(=O)c3ccco3)cc2)N1,-2.33

row,SMILES,cytotoxicity at 10 µM [%]
1,Cc1cc(C)c(CNC(=O)NCC2Cc3ccccc3O2)c(=O)[nH]1 (configuration not stated),-5.21
2,CC(=O)N(C)CC(=O)NC(CC(C)C)c1cccs1 (configuration not stated),-1.49
3,CN(C)c1cc2c(nn1)CCN(C(=O)c1cc3c(s1)CCC3)C2,-6.97
4,CCc1cccc(NC(=O)CNc2ccccc2OCCC(=O)OC)c1,7.53
5,CC(C)c1cc(C(=O)N2CCNCC2C(=O)NCc2ccncc2)on1 (configuration not stated),-7.6
6,CC(C)[C@H](NC(=O)NC1CCS(=O)(=O)C1)C(=O)NCc1ccccc1 (some centres not stated),7.39
7,CCc1cc(N(C)Cc2noc(CC(C)C)n2)ncn1,7.18
8,CCN(C(=O)c1c(Cl)cnn1CC)C(C)C(N)=O (configuration not stated),-16.1
9,O=C(CC1CC1)N1CC[C@@H]2[C@H](CC1)N(Cc1cccnc1)CCS2(=O)=O,5.96
10,O=C(O)c1c(NC2CCC2)ncc2c1CCN(C1CCOC1)C2 (configuration not stated),11.4
11,CCC[C@H]1CN(S(C)(=O)=O)C[C@@H]1NC(=O)CCOCC,0.224
12,Cc1nc(C)c(S(=O)(=O)NC(=O)c2sccc2C)s1,0.25
13,CCCNC(=O)C1CCN(CC(O)c2ccccc2C(F)(F)F)CC1 (configuration not stated),3.21
14,CCC(CC)c1nnc(NC(=O)N2CCC(C(N)=O)CC2)s1,8.26
15,CCc1nnc2n1CCN(C(=O)c1cc3ccc(C)cc3[nH]1)C2,-4.87
16,O=C(N1CCCC1)N1CCC[C@]2(C[C@@H](Oc3ncccc3F)CO2)C1,-0.269
17,CC(=O)Nc1ccc(Cl)c(C(=O)N(C)Cc2nc(C)c[nH]2)c1,1.37
18,CC(C)COC(=O)N1CCC2(CCNC2)C1 (configuration not stated),-10.1
19,Cc1nnc2n1CCN(C(=O)c1cn(-c3ccc(F)cc3)nn1)C2,-149
